The text below walks through data of publication PMC6331712 (ChemistryOpen, 2019).

Where “and” joins values, the source holds several entries; their conditions need not be identical. Equal entries are not always repeated. Bounds are passed on as bounds.

The test system of one data set is HEP‐G2 cells. Briefly: MTT cell viability assay, HEP-G2 cells. Particulars: for LD50 / LD25: HEP‐G2 cells, MTT; for LD50: 24 h exposure; for LD25: 48 h exposure; for Tox./Act. (toxicity/activity ratio, safety index): average LD25 (48 h, HEP‐G2) divided by average EC50 (KV7.2/3). It is filed as cell-based, human. In general terms: Tetrazolium assays rely on reduction of a dye to a coloured formazan, in cell work by metabolically active cells.

The nature of data set [1]: LogD7.4 determination from HPLC retention times with calibration curve. It is filed as physicochemical. Particulars: pH 7.4; for logD 7.4: from HPLC retention factor and calibration curve.
For a further data set, the system named is TAMH cells. Briefly: MTT cell viability assay, TAMH cells. It is filed as cell-based, mouse. Conditions: for LD50 / LD25: TAMH cells, MTT; for LD50: 24 h exposure; for LD25: 48 h exposure; for Tox./Act. (toxicity/activity ratio, safety index): average LD25 (48 h, TAMH) divided by average EC50 (KV7.2/3). The procedure, abridged: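 MTT viability read-out in TAMH (transgenic mouse hepatocyte) and HEP-G2 (human hepatoma) cell lines. LD50 was taken after 24 h of exposure. […] LD50 values are means with standard deviations of 4–5 independent determinations. The ratio uses the mean EC50 from a thallium-flux KV7.2/3 assay (30 min exposure, four-parameter logistic fit).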

A further data set deals with KV7.2/KV7.3 channel (Homo sapiens, UniProt O43525+O43526). It is filed as cell-based. Conditions: for Emax: HEK293; for KV7.2/KV7.3 channel opening activity (in words): thallium flux assay, compared with 1.
The nature of data set [2]: Anodic peak potential by cyclic voltammetry. The data set is classed as physicochemical. Particulars: 1.0 mM compound in 100 mM TRIS‐buffer (pH 7.4).

KV7.2/KV7.3 channel, sequence (O43525 whole entry): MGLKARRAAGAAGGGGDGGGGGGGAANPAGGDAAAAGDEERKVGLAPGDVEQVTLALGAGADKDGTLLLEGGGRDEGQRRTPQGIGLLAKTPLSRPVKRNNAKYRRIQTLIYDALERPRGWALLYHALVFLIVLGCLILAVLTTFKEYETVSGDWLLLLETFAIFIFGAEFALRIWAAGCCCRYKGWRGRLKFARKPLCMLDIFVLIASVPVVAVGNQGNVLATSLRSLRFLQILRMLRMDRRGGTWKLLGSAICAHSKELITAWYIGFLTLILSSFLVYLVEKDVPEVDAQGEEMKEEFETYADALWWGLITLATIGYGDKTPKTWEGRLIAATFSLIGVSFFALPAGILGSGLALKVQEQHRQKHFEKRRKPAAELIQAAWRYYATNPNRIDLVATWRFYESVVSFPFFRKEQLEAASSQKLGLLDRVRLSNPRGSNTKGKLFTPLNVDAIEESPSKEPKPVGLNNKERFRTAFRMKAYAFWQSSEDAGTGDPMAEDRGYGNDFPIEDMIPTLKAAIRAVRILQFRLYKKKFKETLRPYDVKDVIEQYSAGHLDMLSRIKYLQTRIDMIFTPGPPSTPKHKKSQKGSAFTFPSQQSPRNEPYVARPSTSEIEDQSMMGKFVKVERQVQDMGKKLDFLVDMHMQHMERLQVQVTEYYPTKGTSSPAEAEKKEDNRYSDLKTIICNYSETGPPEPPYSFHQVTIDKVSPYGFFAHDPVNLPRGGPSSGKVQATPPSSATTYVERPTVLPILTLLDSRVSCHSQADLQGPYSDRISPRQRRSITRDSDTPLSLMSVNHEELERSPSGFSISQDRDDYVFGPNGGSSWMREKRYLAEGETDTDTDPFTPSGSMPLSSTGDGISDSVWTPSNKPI
KV7.2/KV7.3 channel, sequence (O43526 whole entry): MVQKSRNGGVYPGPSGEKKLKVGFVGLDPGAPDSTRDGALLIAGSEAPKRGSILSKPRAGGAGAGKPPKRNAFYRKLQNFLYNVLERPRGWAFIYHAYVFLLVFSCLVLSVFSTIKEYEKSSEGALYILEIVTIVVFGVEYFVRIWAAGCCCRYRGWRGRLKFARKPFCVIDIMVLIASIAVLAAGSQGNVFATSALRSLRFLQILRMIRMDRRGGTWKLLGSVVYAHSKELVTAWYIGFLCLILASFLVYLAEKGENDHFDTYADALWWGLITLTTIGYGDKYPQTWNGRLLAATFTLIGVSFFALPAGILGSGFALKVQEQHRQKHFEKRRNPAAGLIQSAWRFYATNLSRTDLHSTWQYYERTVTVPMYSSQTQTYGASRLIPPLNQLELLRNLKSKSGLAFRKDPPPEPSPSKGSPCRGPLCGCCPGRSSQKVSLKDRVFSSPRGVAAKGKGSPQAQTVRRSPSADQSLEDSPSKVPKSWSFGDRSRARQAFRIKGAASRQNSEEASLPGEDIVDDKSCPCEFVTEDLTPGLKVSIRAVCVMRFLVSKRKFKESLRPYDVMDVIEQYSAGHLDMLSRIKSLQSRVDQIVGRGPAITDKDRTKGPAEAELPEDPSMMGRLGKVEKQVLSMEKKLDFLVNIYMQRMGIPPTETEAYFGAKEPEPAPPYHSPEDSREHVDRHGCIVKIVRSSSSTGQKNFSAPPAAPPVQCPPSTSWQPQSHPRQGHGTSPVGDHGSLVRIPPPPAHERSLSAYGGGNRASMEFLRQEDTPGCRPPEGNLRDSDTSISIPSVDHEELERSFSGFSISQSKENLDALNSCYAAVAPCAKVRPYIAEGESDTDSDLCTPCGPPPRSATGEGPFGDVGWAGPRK

As for `Nc1nc(SCc2ccc(F)cc2)ccc1NC(=O)c1ccc(F)c(F)c1` [9 a, N-{2-A mino-6-[(4-fluorobenzyl)thio]pyridin-3-yl}-3,4-difluorobenzamide], in the data set with HEP‐G2 cells, the LD50 is 8 ± 3 µM; the LD25 stood at 4 ± 1 µM; the “Tox./Act. (toxicity/activity ratio, safety index)” value stood at 15. In addition, the chromatographic logD (commonly lipophilicity estimated from chromatographic retention) in data set [1] was determined as 3.9. In the data set on TAMH cells, the LD50 was more than 30 µM; the LD25 is 13 ± 04 µM; the “Tox./Act. (toxicity/activity ratio, safety index)” value is listed as 50. At KV7.2/KV7.3 channel, the EC50 (usually the concentration that produces a half-maximal response) amounted to 260 ± 82 nM; the Emax (in general, the size of the effect at its maximum, as opposed to the concentration needed) came to 100 ± 23%; the “KV7.2/KV7.3 channel opening activity (in words)” value was “as active as the marketed drug 1”. Also, the “Anodic peak potential E pa” value in data set [2] came out at 442 mV.
As for `CCOC(=O)Nc1ccc(SCc2ccc(-c3ccccc3)cc2)nc1N` [9 b, Ethyl-{6-[(1,1'-biphenyl-4-yl)methylthio]-2-aminopyridin-3-yl}carbamate], in the data set on HEP‐G2 cells, the LD50 was more than 250 µM. This molecule also came in with a chromatographic logD in data set [1] of 4.34. In addition, in the data set on TAMH cells, the LD50 was more than 63 µM; the LD25 was determined as 14 ± 13 µM; the “Tox./Act. (toxicity/activity ratio, safety index)” value was 55. On KV7.2/KV7.3 channel, a half-maximal effect (EC50) was put at 253 ± 42 nM, the Emax is 69 ± 9% and the “KV7.2/KV7.3 channel opening activity (in words)” value is recorded as “as active as the marketed drug 1”. In data set [2], the “Anodic peak potential E pa” value is recorded as 452 mV.
For `CCOC(=O)Nc1ccc(SCc2cc(OC)cc(OC)c2)nc1N` [9 c, Ethyl-{2-amino-6-[(3 ,5-dimethoxybenzylthio)pyridin-3-yl]}carbamate], the LD50 in the data set with HEP‐G2 cells is 134 ± 22 µM; in the data set on TAMH cells, more than 250 µM. The “logD 7.4” value in data set [1] was found to be 3.61. Besides, in data set [2], the “Anodic peak potential E pa” value was 450 mV.
The matching figures for `CCOC(=O)Nc1ccc(SCc2ccccn2)nc1N` [9 d, Ethyl-{2-amino-6-[(pyridin-2-ylmethylthio)pyridin-3-yl]}carbamate]: 831 ± 149 µM, more than 1000 µM, 2.62 and 499 mV.
As to `CCOC(=O)Nc1ccc(SC(=O)c2ccc(F)cc2)nc1N` [9 e, S-{6-Amino-5-[(ethoxycarbonyl)amino]pyridin-2-yl} 4-fluorobenzothioate], the LD50 in the data set on HEP‐G2 cells is more than 250 µM. In data set [1], this molecule yielded a chromatographic logD of 3. The same molecule came in with an LD50 in the data set on TAMH cells of more than 125 µM. Further, at KV7.2/KV7.3 channel, the half-maximal effective concentration (EC50) is more than 10000 nM and the “KV7.2/KV7.3 channel opening activity (in words)” value was “inactive in the tested concentration range”. Also, the “Anodic peak potential E pa” value in data set [2] came to 573 mV.
As for `CCOC(=O)Nc1ccc(SCCN2CCCCC2)nc1N` [9 f], the LD50 with HEP‐G2 cells and in the data set with TAMH cells was more than 500 µM throughout. Besides, in data set [1], the “logD 7.4” value is 2.04. Moreover, in data set [2], the “Anodic peak potential E pa” value was determined as 573 mV.
For the molecule `CNc1nc(SCc2ccccc2)ccc1NC(=O)Cc1cc(F)cc(F)c1` [9 g, N‐[6‐(Benzylthio)‐2‐(methylamino)pyridin‐3‐yl]‐2‐(3,5‐difluorophenyl)acetamide], in the data set with HEP‐G2 cells, the LD50 was more than 10 µM; the LD25 was 4 ± 4 µM; the “Tox./Act. (toxicity/activity ratio, safety index)” value is recorded as 267. In addition, in data set [1], the chromatographic logD amounted to 4.27. In the data set with TAMH cells, the LD50 was more than 7.5 µM; the LD25 is 6 ± 3 µM and 6 ± 03 µM; the “Tox./Act. (toxicity/activity ratio, safety index)” value worked out at 400. On KV7.2/KV7.3 channel, the EC50 was 15 ± 2 nM; the Emax was found to be 147 ± 9%; the “KV7.2/KV7.3 channel opening activity (in words)” value was “markedly more potent and effective”. Besides, in data set [2], the “Anodic peak potential E pa” value turned out to be 631 mV.
With `CCOC(=O)Nc1ccc(SCc2ccc(F)cc2)nc1C` [9 h, E t hyl [6-(4-fluorobenzylthio)-2-methylpyridin-3-yl]carbamate], in the data set with HEP‐G2 cells, the LD50 is more than 30 µM; the LD25 stood at 25 ± 16 µM; the “Tox./Act. (toxicity/activity ratio, safety index)” value is 93. In addition, in data set [1], the chromatographic logD worked out at 3.85. In the data set with TAMH cells, this molecule had an LD50 of more than 10 µM and an LD25 of more than 10 µM. For the same molecule, at KV7.2/KV7.3 channel, the EC50 was found to be 269 ± 31 nM and the Emax is 129 ± 3%. The “Anodic peak potential E pa” value in data set [2] is reported as 855 mV.
Consider `Nc1nc([S+]([O-])Cc2ccc(F)cc2)ccc1NC(=O)c1ccc(F)c(F)c1` (centres unmarked) [10 a, N-[2-Amino-6-(4-fluorobenzylsulfinyl)pyridin-3-yl]-3 ,4-difluorobenzamide], for which the figures for the LD50 in the data set with HEP‐G2 cells and with TAMH cells were more than 125 µM and more than 100 µM, respectively. This molecule yielded a chromatographic logD in data set [1] of 3.24. Also, on KV7.2/KV7.3 channel, the EC50 is more than 10000 nM. Besides, the “Anodic peak potential E pa” value in data set [2] came out at 628 mV.
The like results for `CCOC(=O)Nc1ccc([S+]([O-])Cc2ccc(-c3ccccc3)cc2)nc1N` (centres unmarked) [10 b, E t hyl {6-[(1,1'-biphenyl-4-yl)methylsulfinyl]-2-aminopyridin-3-yl}carbamate] were, in that order, more than 63 µM, more than 63 µM, 3.72, more than 10000 nM and 654 mV.
`CCOC(=O)Nc1ccc([S+]([O-])Cc2ccc(F)cc2)nc1C` (centres unmarked) [10 d]: the LD50 with HEP‐G2 cells and in the data set on TAMH cells was more than 500 µM throughout. This molecule had a chromatographic logD in data set [1] of 3.02. The EC50 at KV7.2/KV7.3 channel was more than 10000 nM. Further, in data set [2], the “Anodic peak potential E pa” value was “n.o.^[g]”.
Turning to `CCOC(=O)Nc1ccc(NCc2ccc(F)cc2)nc1N` [Compound 1, Flupirtine, reference compound], in the data set on HEP‐G2 cells, the LD50 turned out to be 547 ± 111 µM; the LD25 came to 74 ± 40 µM; the “Tox./Act. (toxicity/activity ratio, safety index)” value turned out to be 81. This molecule also gave a chromatographic logD in data set [1] of 2.96. Besides, in the data set with TAMH cells, the LD50 came to 487 ± 51 µM; the LD25 turned out to be 103 ± 47 µM; the “Tox./Act. (toxicity/activity ratio, safety index)” value was 112. Also, on KV7.2/KV7.3 channel, the EC50 came to 918 ± 99 nM and the Emax amounted to 100%. Further, in data set [2], the “Anodic peak potential E pa” value is 350 mV.
